Assay results reported in ChEMBL document CHEMBL3808293, “Antiproliferative activity and apoptosis inducing effects of nitric oxide donating derivatives of evodiamine” (Bioorg Med Chem, 2016).
Active and inactive are the calls of the source. No cut-off for these calls is given here.

Assays:
[1] = Antiproliferative activity against human BGC823 cells after 72 hrs by MTT assay; format: functional, cell-based; settings: BGC-823, 72 h
Procedure, shortened: (§1)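 Cells pre-incubated 24 h at 37 °C, 5% CO2, then exposed to compounds for 72 h. MTT (5 mg/mL solution) added for a further 4 h, formazan dissolved in DMSO, OD read at 570 nm. Negative reference 0.1% DMSO; evodiamine and 5-Fu as positive references. IC50 is the concentration inhibiting 50% of growth; mean ± SD of three independent experiments.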

[2] = test system: A549; test: Antiproliferative activity against human A549 cells after 72 hrs by MTT assay; format: functional, cell-based; settings: A549, 72 h; procedure, shortened: as §1
[3] = Antiproliferative activity against human Bel7402 cells after 72 hrs by MTT assay; format: functional, cell-based; settings: Bel-7402, 72 h; procedure, shortened: as §1
[4] = Antiproliferative activity against human L02 cells after 72 hrs by MTT assay; format: cell-based; settings: L02, 72 h; procedure, shortened: as §1
[5] = test system: BGC-823; test: Induction of NO release in human BGC823 cells at 100 uM incubated for 1 hr by Griess assay; format: functional
Procedure, shortened: (§2)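 Cells exposed to 100 μM compound; the methods give 150 min, the results text 1 h. Cell lysates mixed with Griess reagent 10 min at 37 °C, absorbance read at 540 nm. Nitrite quantified against a sodium nitrite standard curve; 0.4% DMSO-treated cells gave background. Mean ± SD of three independent experiments.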

[6] = test system: Bel-7402; test: Induction of NO release in human Bel7402 cells at 100 uM incubated for 1 hr by Griess assay; format: functional; procedure, shortened: as §2
[7] = test system: L02; test: Induction of NO release in human L02 cells at 100 uM incubated for 1 hr by Griess assay; format: functional; procedure, shortened: as §2
[8] = Cell cycle arrest in human Bel7402 cells assessed as accumulation at G1 phase at 1 uM after 24 hrs by propidium iodide staining based flow cytometry (reference value: 43.13%); format: functional; settings: Bel-7402
[9] = Cell cycle arrest in human Bel7402 cells assessed as accumulation at G1 phase at 2 uM after 24 hrs by propidium iodide staining based flow cytometry (reference value: 43.13%); format: functional; settings: Bel-7402
[10] = Cell cycle arrest in human Bel7402 cells assessed as accumulation at G1 phase at 3 uM after 24 hrs by propidium iodide staining based flow cytometry (reference value: 43.13%); format: functional; settings: Bel-7402
[11] = Cell cycle arrest in human Bel7402 cells assessed as accumulation at S phase at 1 uM after 24 hrs by propidium iodide staining based flow cytometry (reference value: 33.7%); format: functional; settings: Bel-7402
[12] = Cell cycle arrest in human Bel7402 cells assessed as accumulation at S phase at 2 uM after 24 hrs by propidium iodide staining based flow cytometry (reference value: 33.7%); format: functional; settings: Bel-7402
[13] = Cell cycle arrest in human Bel7402 cells assessed as accumulation at S phase at 3 uM after 24 hrs by propidium iodide staining based flow cytometry (reference value: 33.7%); format: functional; settings: Bel-7402
[14] = Cell cycle arrest in human Bel7402 cells assessed as accumulation at G2 phase at 1 uM after 24 hrs by propidium iodide staining based flow cytometry (reference value: 23.17%); format: functional; settings: Bel-7402
[15] = Cell cycle arrest in human Bel7402 cells assessed as accumulation at G2 phase at 2 uM after 24 hrs by propidium iodide staining based flow cytometry (reference value: 23.17%); format: functional; settings: Bel-7402
[16] = Cell cycle arrest in human Bel7402 cells assessed as accumulation at G2 phase at 3 uM after 24 hrs by propidium iodide staining based flow cytometry (reference value: 23.17%); format: functional; settings: Bel-7402
[17] = test system: Bel-7402; test: Induction of mitochondrial membrane depolarization in human Bel7402 cells at 1 uM after 72 hrs by JC-1 staining based flow cytometry (reference value: 4.26%); format: functional
[18] = test system: Bel-7402; test: Induction of apoptosis in human Bel7402 cells assessed as live cells at 1 uM after 72 hrs by Annexin V-FITC/propidium iodide staining based flow cytometry (reference value: 88.31%); format: functional
[19] = test system: Bel-7402; test: Induction of apoptosis in human Bel7402 cells assessed as live cells at 2 uM after 72 hrs by Annexin V-FITC/propidium iodide staining based flow cytometry (reference value: 88.31%); format: functional
[20] = test system: Bel-7402; test: Induction of apoptosis in human Bel7402 cells assessed as live cells at 3 uM after 72 hrs by Annexin V-FITC/propidium iodide staining based flow cytometry (reference value: 88.31%); format: functional
[21] = test system: Bel-7402; test: Induction of apoptosis in human Bel7402 cells assessed as early apoptotic cells at 1 uM after 72 hrs by Annexin V-FITC/propidium iodide staining based flow cytometry (reference value: 6.66%); format: functional
[22] = test system: Bel-7402; test: Induction of apoptosis in human Bel7402 cells assessed as early apoptotic cells at 2 uM after 72 hrs by Annexin V-FITC/propidium iodide staining based flow cytometry (reference value: 6.66%); format: functional
[23] = test system: Bel-7402; test: Induction of apoptosis in human Bel7402 cells assessed as early apoptotic cells at 3 uM after 72 hrs by Annexin V-FITC/propidium iodide staining based flow cytometry (reference value: 6.66%); format: functional
[24] = test system: Bel-7402; test: Induction of apoptosis in human Bel7402 cells assessed as late apoptotic cells at 1 uM after 72 hrs by Annexin V-FITC/propidium iodide staining based flow cytometry (reference value: 2.55%); format: functional
[25] = test system: Bel-7402; test: Induction of apoptosis in human Bel7402 cells assessed as late apoptotic cells at 2 uM after 72 hrs by Annexin V-FITC/propidium iodide staining based flow cytometry (reference value: 2.55%); format: functional
[26] = test system: Bel-7402; test: Induction of apoptosis in human Bel7402 cells assessed as late apoptotic cells at 3 uM after 72 hrs by Annexin V-FITC/propidium iodide staining based flow cytometry (reference value: 2.55%); format: functional
[27] = test system: Bel-7402; test: Induction of apoptosis in human Bel7402 cells assessed as necrotic cells at 1 uM after 72 hrs by Annexin V-FITC/propidium iodide staining based flow cytometry (reference value: 2.48%); format: functional
[28] = test system: Bel-7402; test: Induction of apoptosis in human Bel7402 cells assessed as necrotic cells at 2 uM after 72 hrs by Annexin V-FITC/propidium iodide staining based flow cytometry (reference value: 2.48%); format: functional
[29] = test system: Bel-7402; test: Induction of apoptosis in human Bel7402 cells assessed as necrotic cells at 3 uM after 72 hrs by Annexin V-FITC/propidium iodide staining based flow cytometry (reference value: 2.48%); format: functional
[30] = test system: Bel-7402; test: Induction of apoptosis in human Bel7402 cells after 72 hrs by Annexin V-FITC/propidium iodide staining based flow cytometry; format: functional, cell-based
[31] = test system: Bel-7402; test: Induction of mitochondrial membrane depolarization in human Bel7402 cells at 2 uM after 72 hrs by JC-1 staining based flow cytometry (reference value: 4.26%); format: functional
[32] = test system: Bel-7402; test: Induction of mitochondrial membrane depolarization in human Bel7402 cells at 3 uM after 72 hrs by JC-1 staining based flow cytometry (reference value: 4.26%); format: functional
[33] = test system: Bel-7402; test: Induction of mitochondrial membrane depolarization in human Bel7402 cells after 72 hrs by JC-1 staining based flow cytometry; format: functional, cell-based
[34] = Induction of apoptosis in human Bel7402 cells assessed as upregulation of Bax expression at 1 to 3 uM after 72 hrs by Western blot analysis; format: functional, cell-based; settings: Bel-7402
Procedure, shortened: (§3)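 Bel-7402 cells exposed to different doses for 72 h, lysed, and protein content determined. Lysates separated on 10% SDS-PAGE and transferred to nitrocellulose. Membranes probed with monoclonal primary antibodies, then HRP-conjugated secondary antibodies, with ECL detection.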

[35] = test system: Bel-7402; test: Induction of apoptosis in human Bel7402 cells assessed as increase in caspase-3 expression at 1 to 3 uM after 72 hrs by Western blot analysis; format: functional, cell-based; procedure, shortened: as §3
[36] = test system: Bel-7402; test: Induction of apoptosis in human Bel7402 cells assessed as increase in caspase-8 expression at 1 to 3 uM after 72 hrs by Western blot analysis; format: functional, cell-based; procedure, shortened: as §3
[37] = test system: Bel-7402; test: Induction of apoptosis in human Bel7402 cells assessed as increase in caspase-9 expression at 1 to 3 uM after 72 hrs by Western blot analysis; format: functional, cell-based; procedure, shortened: as §3
[38] = Induction of apoptosis in human Bel7402 cells assessed as upregulation of FAS protein expression at 1 to 3 uM after 72 hrs by Western blot analysis; format: functional, cell-based; settings: Bel-7402; procedure, shortened: as §3
[39] = test system: Bel-7402; test: Induction of apoptosis in human Bel7402 cells assessed as increase in cytochrome-C level at 1 to 3 uM after 72 hrs by Western blot analysis; format: functional, cell-based; procedure, shortened: as §3
[40] = test system: Bel-7402; test: Induction of apoptosis in human Bel7402 cells assessed as down regulation of Bcl-2 expression at 1 to 3 uM after 72 hrs by Western blot analysis; format: functional, cell-based; procedure, shortened: as §3

## O=C(O)CCC(=O)OCCOc1no[n+]([O-])c1S(=O)(=O)c1ccccc1
[1]
  IC50: 18 µM
[2]
  IC50: 27.9 µM
[3]
  IC50: 21.4 µM
[4]
  IC50: 38.7 µM

## CN1c2ccccc2C(=O)N2CCc3c(n(CCOC(=O)CCC(=O)OCCOc4no[n+]([O-])c4S(=O)(=O)c4ccccc4)c4ccccc34)C21 (centres undefined)
[5]
  Activity: 93.5 µM
[6]
  Activity: 88.7 µM
[7]
  Activity: 6.59 µM
[1]
  IC50: 0.02 µM
[2]
  IC50: 3.04 µM
[3]
  IC50: 1.54 µM
[4]
  IC50: 17.1 µM

## CN1c2ccccc2C(=O)N2CCc3c(n(CCCOc4no[n+]([O-])c4S(=O)(=O)c4ccccc4)c4ccccc34)C21 (centres undefined)
[5]
  Activity: 83.6 µM
[6]
  Activity: 83.1 µM
[7]
  Activity: 16.4 µM
[1]
  IC50: 0.08 µM
[2]
  IC50: 5.85 µM
[3]
  IC50: 6.21 µM
[4]
  IC50: 2.35 µM

## CN1c2ccccc2C(=O)N2CCc3c(n(CCOc4no[n+]([O-])c4S(=O)(=O)c4ccccc4)c4ccccc34)C21 (centres undefined)
[5]
  Activity: 78.8 µM
[6]
  Activity: 77.5 µM
[7]
  Activity: 18.5 µM
[1]
  IC50: 0.02 µM
[2]
  IC50: 0.23 µM
[3]
  IC50: 0.55 µM
[4]
  IC50: 0.02 µM

## CN1c2ccccc2C(=O)N2CCc3c([nH]c4ccccc34)C21 (centres undefined)
[1]
  IC50: 1.16 µM
[2]
  IC50: 0.98 µM
[3]
  IC50: 1.23 µM
[4]
  IC50: 0.34 µM

## CN1c2ccccc2C(=O)N2CCc3c(n(CCCO[N+](=O)[O-])c4ccccc34)C21 (centres undefined)
[5]
  Activity: 83.8 µM
[6]
  Activity: 78.5 µM
[7]
  Activity: 19.4 µM
[1]
  IC50: > 100 µM
[2]
  IC50: > 100 µM
[3]
  IC50: 12.8 µM
[4]
  IC50: > 100 µM

## COC(=O)CCC(=O)OCCOc1no[n+]([O-])c1S(=O)(=O)c1ccccc1
[1]
  IC50: 21.4 µM
[2]
  IC50: 24.7 µM
[3]
  IC50: 27.9 µM
[4]
  IC50: 43.3 µM

## CN1c2ccccc2C(=O)N2CCc3c(n(CCCCCCOc4no[n+]([O-])c4S(=O)(=O)c4ccccc4)c4ccccc34)C21 (centres undefined)
[5]
  Activity: 87.3 µM
[6]
  Activity: 82.2 µM
[7]
  Activity: 26 µM
[1]
  IC50: 0.07 µM
[2]
  IC50: 2.31 µM
[3]
  IC50: 2.1 µM
[4]
  IC50: > 100 µM
[8]
  Activity: 44.9%
[9]
  Activity: 42.6%
[10]
  Activity: 42.6%
[11]
  Activity: 39.3%
[12]
  Activity: 47.3%
[13]
  Activity: 51.5%
[14]
  Activity: 15.7%
[15]
  Activity: 10%
[16]
  Activity: 5.9%
[17]
  Activity: 13.5%
[18]
  Activity: 77.63%
[19]
  Activity: 58.88%
[20]
  Activity: 40.74%
[21]
  Activity: 15.92%
[22]
  Activity: 20.98%
[23]
  Activity: 24.37%
[24]
  Activity: 3.71%
[25]
  Activity: 15.4%
[26]
  Activity: 28.2%
[27]
  Activity: 2.73%
[28]
  Activity: 4.74%
[29]
  Activity: 6.69%
[30]
  Activity: Dose-dependent effect
[31]
  Activity: 26.57%
[32]
  Activity: 44.37%
[33]
  Activity: Dose-dependent effect
[34]
  Activity: Active
[35]
  Activity: Active
[36]
  Activity: Active
[37]
  Activity: Active
[38]
  Activity: Active
[39]
  Activity: Active
[40]
  Activity: Active

## CN1c2ccccc2C(=O)N2CCc3c(n(CCCCCCO[N+](=O)[O-])c4ccccc34)C21 (centres undefined)
[5]
  Activity: 100 µM
[6]
  Activity: 104 µM
[7]
  Activity: 16.4 µM
[1]
  IC50: > 100 µM
[2]
  IC50: > 100 µM
[3]
  IC50: 28.8 µM
[4]
  IC50: > 100 µM

## CN1c2ccccc2C(=O)N2CCc3c(n(CCCOC(=O)CCC(=O)OCCOc4no[n+]([O-])c4S(=O)(=O)c4ccccc4)c4ccccc34)C21 (centres undefined)
[5]
  Activity: 97.6 µM
[6]
  Activity: 97 µM
[7]
  Activity: 18 µM
[1]
  IC50: 0.06 µM
[2]
  IC50: 5.32 µM
[3]
  IC50: 4.65 µM
[4]
  IC50: 6.38 µM
